Assay outcomes as filed in PubChem BioAssay.
An excerpt weighted towards active compounds, which were near 2.4% of everything screened.
Autophagy HCS = alters autophagy in cells; AID 463193; MEF GFP-LC3 puncta imaging; test concentration mostly 10 µM; calls only at 10 µM (by protocol); hit rate 0.98% among 190,000;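 active means percentage of spot-positive cells more than 3 SD above its plate mean, without a fluorescence outlier flag or 80% toxicity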
Dynein cargo inh = blocks dynein driven cargo transport along microtubules | z-score, hits read low | 3617.4 mouse cells, GR-EGFP nuclear translocation imaging; test concentration mostly 20 µM; stimulated with dexamethasone, 1 µM; active compounds read low | hit rate 0.47% among 220,000;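 active means plate z-score of nuclear minus cytoplasmic receptor signal below a set negative limit, without overly bright fluorescence or cell loss, cut at about -3.5 in these data, passing the limit was not always enough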;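 further: z-score of nuclear minus cytoplasmic ring GR-EGFP intensity difference per well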
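Also added – dexamethasone, 1.0 µM final · Buffer or medium – tet-free, stripped-serum medium · Schedule – induction 48 h, compound 1 h, agonist 30 min · Detection – formaldehyde fixation, Hoechst nuclear stain, 10x automated fluorescence imaging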
TNF necrop inh = blocks TNF-alpha induced death of Jurkat FADD-/- cells. Jurkat FADD-/- TNF necroptosis rescue, ATP luminescence, 24 h; 0 = TNF only, 100 = no-TNF cells. activation (protection from cell death), % at 10 µM. hit rate 0.068% among 220,000;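 active means activation, meaning protection from cell death, of at least 50% relative to plate controls; inactive means activation below 50%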;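 further: necroptosis triggered by 40 ng/mL TNF-alpha added together with compound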
MDM2 E3 inh = inhibitors of human Mdm2 E3 ubiquitin ligase; Q00987; signal enhancement, % at 5 µM; hit rate 0.11% among 210,000; cell-based MDM2 ubiquitination luciferase reporter, 2 h; 0 = plate control, 100 = twice control, blank-subtracted; AID 1230;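 active means signal enhancement of 30% or more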;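 further: luminescence tracks abundance of the self-degrading MDM2-luciferase fusion protein; higher signal means inhibition of MDM2 E3 ligase activity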
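Assay system: stable mammalian line carrying autodegrading MDM2–luciferase fusion reporter; Input: 2000 cells in each well; Compound dosing: single-point 5 µM; Schedule: 2 h compound exposure at 37 °C; Signal: SteadyLite luciferase luminescence after 15 min room-temperature reagent incubation; Evaluation: % luminescence enhancement versus blank-corrected plate control mean; Benchmarks: plate controls and plate blanks.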
L929 necroptosis = L929 zVAD cell death inhibition. L929 zVAD necroptosis rescue, ATP luminescence, 24 h; with zVAD 60 µM. viability rescue, % at 10 µM. hit rate 0.38% among 220,000;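 active means activation, scaled between plate controls, above about 75%, limit read from the data; inactive means activation under that limit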
Hck-Nef inh = blocks Nef-activated human Hck kinase. P08631. Recombinant Hck-YEEI plus Nef, Z-Lyte FRET kinase assay. inhibition, % at 20 µM. hit rate 0.68% among 220,000;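 active means Hck-Nef kinase inhibition above about 50%, limit read from the data; inactive means inhibition below that limit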
Target sequence (P08631 whole entry, looked up): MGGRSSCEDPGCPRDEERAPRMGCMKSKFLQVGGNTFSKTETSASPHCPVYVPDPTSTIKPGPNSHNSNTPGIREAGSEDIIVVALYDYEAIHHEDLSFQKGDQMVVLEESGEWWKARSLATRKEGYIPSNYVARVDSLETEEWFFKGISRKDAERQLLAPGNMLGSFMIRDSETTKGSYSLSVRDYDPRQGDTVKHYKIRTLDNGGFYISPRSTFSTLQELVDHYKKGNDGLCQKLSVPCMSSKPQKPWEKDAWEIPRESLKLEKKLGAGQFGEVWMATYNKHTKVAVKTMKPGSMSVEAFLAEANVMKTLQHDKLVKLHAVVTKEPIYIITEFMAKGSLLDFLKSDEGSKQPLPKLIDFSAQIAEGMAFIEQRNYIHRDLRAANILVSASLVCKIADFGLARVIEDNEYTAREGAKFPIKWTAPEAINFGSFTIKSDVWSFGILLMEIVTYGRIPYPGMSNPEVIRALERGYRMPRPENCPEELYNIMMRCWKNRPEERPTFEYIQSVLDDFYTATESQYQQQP
Hck-Nef confirm = Hck-Nef kinase inhibition, confirmation; hit rate 28% among 1,300; Recombinant Hck-YEEI:Nef, Z-Lyte FRET kinase assay; calls only at 10 µM; shares compounds with Hck-Nef inh;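 active means average inhibition of at least 50%, with Z-scores no higher than 3 in both the phospho-tyrosine peptide and fluorescence counterscreens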
Each line names hits and unclear results; the compound was inactive in the other large screens (follow-up assays come after a bar, where shown).

N#Cc1c(N)nc(Sc2ccc(Cl)cc2)c(C#N)c1-c1ccccc1Cl	none (no result: Autophagy HCS)
CC(=O)c1ccc(N/N=C(/C(N)=O)C2=NC(C)(C)Cc3ccccc32)cc1	Hck-Nef inh 72.1
CC(C)[C@H](CO)Nc1nc(Nc2ccc(Cl)c(C(=O)O)c2)c2ncn(C(C)C)c2n1	Hck-Nef inh 65 (no result: Autophagy HCS) | Hck-Nef confirm active
COC(=O)CCCC1=CC2=CC(=O)C(C)(OC(=O)c3cccs3)C(=O)C2=CN1Cc1ccc2c(c1)OCO2 (configuration not stated)	Hck-Nef inh 53 (no result: Autophagy HCS) | Hck-Nef confirm inactive
C#CCNC(=O)C1CCN(c2cc(C)nc(-c3ccccc3)n2)CC1	none
Cc1nc2ccc(NC(=O)c3cc(S(=O)(=O)N(C)c4ccccc4)ccc3Cl)cc2s1	Hck-Nef inh 52 | Hck-Nef confirm active
CCOc1cc([N+](=O)[O-])c2nc(N)sc2c1	none (no result: Autophagy HCS, MDM2 E3 inh)
COCCCn1c(=O)/c(=C\c2ccccc2OC(F)F)s/c1=C(/C#N)C(=O)NCCOC	none (no result: Autophagy HCS, MDM2 E3 inh)
CC(=O)c1cccc(NC(=O)CC2S/C(=N/N=C/c3ccccc3)NC2=O)c1 (configuration not stated)	Hck-Nef inh 53 | Hck-Nef confirm inactive
CC(C)n1cnc2c(Nc3cccc(Cl)c3)nc(NCCCO)nc21	Hck-Nef inh 96 (no result: Autophagy HCS) | Hck-Nef confirm active
O=C1COc2ccc(-c3csc(NCCc4ccccc4)n3)cc2N1	Hck-Nef inh 128 | Hck-Nef confirm active
Cc1ccc(S(C)(=O)=NC(=O)NC(=O)c2c(F)cccc2Cl)cc1 (configuration not stated)	none (no result: Autophagy HCS)
CC(C)n1cnc2c(Nc3ccc(C(=O)O)cc3)nc(Cl)nc21	Hck-Nef inh 53 (no result: Autophagy HCS) | Hck-Nef confirm inactive
O=c1cc(C(F)(F)F)nc(-c2ccccc2OC(F)(F)F)[nH]1	none (no result: Autophagy HCS)
Cc1ccc(NC(=O)N(Cc2cccs2)Cc2cc3cc4c(cc3[nH]c2=O)OCO4)cc1	none
O=C1CCCc2nc3nc4ccccc4n3cc21	none
Cc1ncc(CC(=O)n2cc(C(=O)c3cc(F)ccc3O)cn2)s1	none
Cc1ccc([N+](=O)[O-])cc1N=Nc1c(-c2ccc([N+](=O)[O-])cc2)[nH]n(C(N)=S)c1=O	Hck-Nef inh 82 | Hck-Nef confirm active
CCCCc1ccc(N/C(N)=N/c2nc(C)cc(C)n2)cc1	none (no result: Autophagy HCS)
CCN(CC)c1c([N+](=O)[O-])c(=O)n(C)c2ccccc12	none
O=C(CSc1nnc(-c2ccncc2)n1Cc1ccco1)Nc1ccccc1Cl	none
CC(=O)C1C(c2ccc3ncccc3c2)NC(=O)NC1(O)C(F)(F)F (configuration not stated)	Hck-Nef inh 52 | Hck-Nef confirm inactive
O=C(CSc1ncnc2c1oc1ccccc12)Nc1cccc(Cl)c1	Hck-Nef inh 51 | Hck-Nef confirm inactive
CCC(CC)C(=O)N1c2ccc(F)cc2CCC1C (configuration not stated)	none
CCC(c1nnnn1Cc1ccc(OC)cc1)N1CCN(c2ccc(OC)cc2)CC1 (configuration not stated)	Hck-Nef inh 62 | Hck-Nef confirm inactive
Cc1ccc(-c2cc(C(F)F)n3ncc(C(=O)NCc4ccco4)c3n2)cc1	Hck-Nef inh 58 | Hck-Nef confirm inactive
COc1ccc(CCNc2c3ccccc3nc3ccccc23)cc1OC	Hck-Nef inh 56 (no result: Autophagy HCS) | Hck-Nef confirm inactive
O=C(CSc1ncnc2c1oc1ccccc12)Nc1cccc(C(F)(F)F)c1	none
CC(SCc1cc(=O)n2c([nH]c3ccccc32)c1C#N)C(=O)O (configuration not stated)	none
Cc1ccc(N=Nc2c(O)n(CN3CCOCC3)c3ccccc23)cc1	L929 necroptosis 85.2
O=C1c2cccc3c(N4CCCCC4)ccc(c23)C(=O)N1c1cccc(O)c1	none
Cc1ccc(O)c(C(=O)c2cnn(C(=O)Cc3csc(C)n3)c2)c1	Hck-Nef inh 74 | Hck-Nef confirm active
Cc1cccc(NC(=O)c2cc3cc([N+](=O)[O-])ccc3s2)n1	Hck-Nef inh 51 | Hck-Nef confirm inactive
